Columns and labels:
[1] = Binding affinity to HCV 29-mer 2A RNA by MS based binding assay; parameters: species or system Hepacivirus hominis
Hepatitis C virus = assay: Reduction of HCV RNA levels by HCV replicon assay; type: functional, organism-based, Hepacivirus hominis
In short: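 HCV replicon cells treated with compound; intracellular HCV RNA levels quantified by RT-PCR.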

[2] = Cytotoxicity against Huh7 cells by MTT assay; type: cell-based, Huh-7; conditions: human
In short: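 Huh-7 cells; viability read by MTT; 50% cytotoxic concentration (CC50) reported.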

[3] = Binding affinity to HCV 40-mer RNA by MS based binding assay; parameters: species or system Hepacivirus hominis

SMILES: CC(C)CCOc1ccc2nc(N)n(CCCN(C)C)c2c1
- Kd [1]: 48 µM

SMILES: CN(C)CCCn1c(N)nc2ccc3c(c21)CC(CN(C)C)CO3 (stereo not given)
- EC50 (Hepatitis C virus): 3.9 µM
- CC50 [2]: > 100 µM
- Kd [3]: 0.86 µM

SMILES: CN(C)CC1COc2ccc3nc4n(c3c2C1)CC(CN(C)C)CN4 (stereo not given)
- EC50 (Hepatitis C virus): 5.4 µM
- CC50 [2]: > 100 µM
- Kd [3]: 0.72 µM

SMILES: Nc1nc2ccccc2n1CCCN1CCCC1
- Kd [1]: 125 µM

SMILES: COc1ccc2c(c1)nc(N)n2CCCN(C)C
- Kd [1]: > 200 µM

SMILES: COc1ccc2nc(N)n(CCCN(C)C)c2c1
- Kd [1]: 40 µM

SMILES: CN(C)CCCOc1ccc2nc3n(c2c1)CC(CN(C)C)CN3 (stereo not given)
- EC50 (Hepatitis C virus): 29 µM
- CC50 [2]: > 100 µM
- Kd [3]: 3.5 µM

SMILES: CN(C)CCCOc1ccc2nc(N)n(CCCN(C)C)c2c1
- EC50 (Hepatitis C virus): 37 µM
- CC50 [2]: > 100 µM
- Kd [3]: 17 µM
- Kd [1]: 10 µM

SMILES: CN(C)CCCn1c(N)nc2ccc(OCCN(C)C)cc21
- Kd [1]: 8 µM

SMILES: CN(C)CCCOc1ccc2c(c1)nc(N)n2CCCN(C)C
- Kd [1]: > 100 µM

SMILES: CCN(CC)CCCn1c(N)nc2ccccc21
- Kd [1]: 130 µM

SMILES: CCCCN(CCCC)CCCn1c(N)nc2ccccc21
- Kd [1]: > 200 µM

SMILES: CN(C)CCCOc1ccc2nc(N)[nH]c2c1
- Kd [1]: > 100 µM

SMILES: CN(C)CCCOc1ccc2ncn(CCCN(C)C)c2c1
- Kd [1]: > 100 µM

SMILES: Nc1nc2ccccc2n1CCCN1CCOCC1
- Kd [1]: > 200 µM

SMILES: CN(C)CCCCOc1ccc2nc(N)n(CCCN(C)C)c2c1
- Kd [1]: 7 µM

SMILES: COc1cccc2nc(N)n(CCCN(C)C)c12
- Kd [1]: 50 µM

SMILES: CN(C)CCCn1c(N)nc2ccc(OCc3ccccc3)cc21
- Kd [1]: 99 µM

SMILES: CN(C)CCCn1c(N)nc2ccc3c(c21)CC(CN(C)C)O3 (stereo not given)
- EC50 (Hepatitis C virus): 1.5 µM
- CC50 [2]: > 100 µM
- Kd [3]: 1.7 µM

SMILES: COc1cccc2c1nc(N)n2CCCN(C)C
- Kd [1]: > 200 µM

SMILES: CN(C)CCCn1c(N)nc2ccccc21
- CC50 [2]: > 100 µM
- Kd [3]: > 100 µM
- Kd [1]: 100 µM

SMILES: CCCn1c(N)nc2ccccc21
- Kd [1]: > 200 µM
